ChEMBL document CHEMBL5678808, “Human target validation of phosphoinositide 3-kinase (PI3K)β: effects on platelets and insulin sensitivity, using AZD6482 a novel PI3Kβ inhibitor” (J Thromb Haemost, 2012)
Calls of active or inactive are those of the source. The calls are words filed in the database; no cut-off is given here.

Tests used:
[1] = molecular target: Epidermal growth factor receptor (Homo sapiens, UniProt P00533); test: Inhibition of human EGFR
[2] = molecular target: Vascular endothelial growth factor receptor 2 (Homo sapiens, UniProt P35968); test: Inhibition of human KDR
[3] = molecular target: Tyrosine-protein kinase JAK3 (Homo sapiens, UniProt P52333); test: Inhibition of human JAK3
[4] = molecular target: Serine/threonine-protein kinase Chk1 (Homo sapiens, UniProt O14757); test: Inhibition of human CHK1
[5] = molecular target: Aurora kinase C (Homo sapiens) (UniProt Q9UQB9); test: Inhibition of human AuroraC at 10 uM relative to control
[6] = molecular target: Serine/threonine-protein kinase PAK 5 (Homo sapiens) (UniProt Q9P286); test: Inhibition of human PAK5 at 10 uM relative to control
[7] = molecular target: MAP kinase-activated protein kinase 2 (Homo sapiens) (UniProt P49137); test: Inhibition of MAPK Activated Protein Kinase-2 (unknown origin) at 10 uM relative to control
[8] = molecular target: Calcium/calmodulin-dependent protein kinase type 1 (Homo sapiens) (UniProt Q14012); test: Inhibition of human CAMK at 10 uM relative to control
[9] = molecular target: Mitogen-activated protein kinase 10 (Homo sapiens) (UniProt P53779); test: Inhibition of human JNK3 at 10 uM relative to control
[10] = molecular target: MAP kinase-activated protein kinase 3 (Homo sapiens) (UniProt Q16644); test: Inhibition of human MAPKAP-K3 at 10 uM relative to control
[11] = molecular target: RAC-beta serine/threonine-protein kinase (Homo sapiens) (UniProt P31751); test: Inhibition of human AKT2 at 10 uM relative to control
[12] = molecular target: Serine/threonine-protein kinase PAK 2 (Homo sapiens) (UniProt Q13177); test: Inhibition of human PAK2 at 10 uM relative to control
[13] = molecular target: Serine/threonine-protein kinase pim-3 (Homo sapiens) (UniProt Q86V86); test: Inhibition of human PIM3 at 10 uM relative to control
[14] = molecular target: Mitogen-activated protein kinase 13 (Homo sapiens) (UniProt O15264); test: Inhibition of human MAPK13 at 10 uM relative to control
[15] = molecular target: Serine/threonine-protein kinase Nek6 (Homo sapiens) (UniProt Q9HC98); test: Inhibition of human NEK6 at 10 uM relative to control
[16] = Inhibition of PI3Kbeta in Beagle dog whole blood assessed as reduction in ADP-induced platelet aggregation at 1 uM preincubated for 5 mins followed by ADP addition and measured for 6 mins by impedance aggregometry relative to control; conditions: Canis lupus familiaris, 11 min, condition thrombotic disease
[17] = system: Canis familiaris; test: Antithrombotic activity in Beagle dog model of arterial thrombosis and bleeding assessed as blood loss at 0.005 to 0.24 ug/kg/min, iv via bolus for 29 mins and measured for 15 mins; type: functional, organism-based; conditions: Canis lupus familiaris
In short: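 Modified Folts' model of thrombosis in a damaged, stenosed femoral artery of anesthetized dogs. Animals first received saline vehicle. Consecutive i.v. doses then followed, each given over a 30-min period as a bolus (0.03–1.3 μg kg−1) plus an infusion (0.005–0.24 μg kg min−1). Read-outs were cyclic flow reductions, expressed as % restoration of blood flow, plus bleeding time, blood loss and plasma drug exposure. Mean ± SEM, n = 6.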

[18] = system: Rattus norvegicus; test: Insulin sensitizing activity in Sprague-Dawley rat hyperinsulinemic-euglycemic glucose clamp model assessed as glucose infusion rate required to maintain euglycemia during infusion of human insulin at 1000 ug/kg/min, iv for 2 mins followed by 50 ug/kg/min, iv for 28 mins measured during clamp 1 (reference value: 124 +/- 4 umol/min/kg); type: functional; conditions: time 30 min, 0.5 h
In short: (§1)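 Anesthetized rats; hyperinsulinemic–euglycemic clamp with human insulin infused. A baseline clamp (Clamp1) was followed by a second clamp (Clamp2) with vehicle or drug i.v. The drug was given as a low dose (1000 μg kg−1 + 50 μg kg min−1) or a high dose (6000 μg kg−1 + 300 μg kg min−1). Steady-state glucose infusion rate for euglycemia was recorded, with plasma glucose, human insulin and total insulin; mean ± SEM, n = 4–5/group.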

[19] = system: Rattus norvegicus; test: Insulin sensitizing activity in Sprague-Dawley rat hyperinsulinemic-euglycemic glucose clamp model assessed as basal glucose level during infusion of human insulin at 6000 ug/kg/min, iv for 2 mins followed by 300 ug/kg/min, iv for 28 mins by colorimetry (reference value: 8.1 +/- 0.7 mM); type: functional; conditions: time 30 min, 0.5 h; in short: as §1
[20] = system: Rattus norvegicus; test: Insulin sensitizing activity in Sprague-Dawley rat hyperinsulinemic-euglycemic glucose clamp model assessed as human insulin level during infusion of human insulin at 6000 ug/kg/min, iv for 2 mins followed by 300 ug/kg/min, iv for 28 mins measured during clamp 1 (reference value: 1.7 +/- 0.1 nM); type: functional; conditions: time 30 min, 0.5 h; in short: as §1
[21] = system: Rattus norvegicus; test: Insulin sensitizing activity in Sprague-Dawley rat hyperinsulinemic-euglycemic glucose clamp model assessed as human insulin level during infusion of human insulin at 6000 ug/kg/min, iv for 2 mins followed by 300 ug/kg/min, iv for 28 mins measured during clamp 2 (reference value: 1.8 +/- 0.1 nM); type: functional; conditions: time 30 min, 0.5 h; in short: as §1
[22] = system: Rattus norvegicus; test: Insulin sensitizing activity in Sprague-Dawley rat hyperinsulinemic-euglycemic glucose clamp model assessed as basal total insulin level during infusion of human insulin at 1000 ug/kg/min, iv for 2 mins followed by 50 ug/kg/min, iv for 28 mins (reference value: 0.3 +/- 0.1 nM); type: functional; conditions: time 30 min, 0.5 h; in short: as §1
[23] = system: Rattus norvegicus; test: Insulin sensitizing activity in Sprague-Dawley rat hyperinsulinemic-euglycemic glucose clamp model assessed as total insulin level during infusion of human insulin at 6000 ug/kg/min, iv for 2 mins followed by 300 ug/kg/min, iv for 28 mins measured during clamp 2 (reference value: 2.2 +/- 0.1 nM); type: functional; conditions: time 30 min, 0.5 h; in short: as §1
[24] = Toxicity in Sprague-Dawley rat assessed as change in blood pressure at 30000 ug/kg, iv for 2 mins followed by 1500 ug/kg/min, iv for 28 mins; type: organism-based; conditions: in vivo, 30 mg/kg, 0.5 h, time 30 min
[25] = Plasma concentration in human at 0.9 to 13.5 mg, iv administered for 3 hrs via infusion by LC-MS/MS analysis; type: ADME, organism-based; conditions: dose 0.9-13.5 mg
In short: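 Randomized, double-blind, placebo-controlled single ascending dose study in healthy males aged 18–36, given a 3-h i.v. infusion. Plasma drug was measured by protein precipitation then LC-MS/MS, with non-compartmental PK analysis. The 3-h end-of-infusion sample was taken as steady-state concentration; mean, n = 6/dose.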

[26] = Clearance in human at 0.9 to 455.8 mg, iv administered for 3 hrs via infusion by LC-MS/MS analysis; type: ADME, organism-based; conditions: in vivo, dose 0.9-455.8 mg
In short: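 Randomized, double-blind, placebo-controlled single ascending-dose study in healthy male volunteers aged 18–36. Each subject received a 3-h i.v. infusion (0.9–455.8 mg). Plasma levels were measured by protein precipitation and LC-MS/MS (LLOQ 0.005 μm), with non-compartmental PK analysis. Half-life was calculated only for the four highest dose groups. The 3-h sample was taken as Css.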

[27] = Renal clearance (0 to 24 hrs) in human at 121.5 to 364.5 mg, iv administered for 3 hrs via infusion by LC-MS/MS analysis; conditions: in vivo

Mitogen-activated protein kinase 10 (Homo sapiens), sequence (P53779 whole entry): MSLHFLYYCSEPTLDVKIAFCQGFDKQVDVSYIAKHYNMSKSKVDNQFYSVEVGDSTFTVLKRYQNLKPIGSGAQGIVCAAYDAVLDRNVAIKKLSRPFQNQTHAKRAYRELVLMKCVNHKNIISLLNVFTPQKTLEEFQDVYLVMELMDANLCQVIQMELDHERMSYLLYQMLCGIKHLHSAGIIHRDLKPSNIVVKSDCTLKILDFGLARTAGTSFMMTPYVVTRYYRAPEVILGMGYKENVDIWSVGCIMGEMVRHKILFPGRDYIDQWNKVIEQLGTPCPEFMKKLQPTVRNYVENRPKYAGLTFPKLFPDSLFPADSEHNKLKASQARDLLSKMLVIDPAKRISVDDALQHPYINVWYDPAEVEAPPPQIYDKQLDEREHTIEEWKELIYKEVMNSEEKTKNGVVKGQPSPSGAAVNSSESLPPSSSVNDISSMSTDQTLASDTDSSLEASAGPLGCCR
Serine/threonine-protein kinase PAK 5 (Homo sapiens), sequence (Q9P286 whole entry, looked up): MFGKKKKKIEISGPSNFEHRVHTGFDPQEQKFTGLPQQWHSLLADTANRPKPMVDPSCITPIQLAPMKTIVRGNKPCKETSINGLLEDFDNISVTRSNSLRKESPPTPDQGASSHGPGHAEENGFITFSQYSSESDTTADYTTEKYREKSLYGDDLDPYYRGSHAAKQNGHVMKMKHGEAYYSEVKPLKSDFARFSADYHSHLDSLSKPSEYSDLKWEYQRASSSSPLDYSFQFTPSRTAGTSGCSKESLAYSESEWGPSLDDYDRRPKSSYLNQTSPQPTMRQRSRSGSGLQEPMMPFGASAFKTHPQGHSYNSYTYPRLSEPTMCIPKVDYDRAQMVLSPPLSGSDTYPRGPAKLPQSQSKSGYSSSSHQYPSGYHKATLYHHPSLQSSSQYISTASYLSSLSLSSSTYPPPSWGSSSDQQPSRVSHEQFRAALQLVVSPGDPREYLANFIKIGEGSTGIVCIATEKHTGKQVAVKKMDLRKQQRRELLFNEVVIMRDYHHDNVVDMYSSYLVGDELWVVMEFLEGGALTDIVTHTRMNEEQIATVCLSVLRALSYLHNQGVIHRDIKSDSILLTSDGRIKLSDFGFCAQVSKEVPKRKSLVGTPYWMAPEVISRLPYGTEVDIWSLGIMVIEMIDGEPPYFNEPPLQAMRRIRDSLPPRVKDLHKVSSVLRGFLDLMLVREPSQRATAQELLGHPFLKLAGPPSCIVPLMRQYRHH
MAP kinase-activated protein kinase 2 (Homo sapiens), sequence (P49137 whole entry, looked up): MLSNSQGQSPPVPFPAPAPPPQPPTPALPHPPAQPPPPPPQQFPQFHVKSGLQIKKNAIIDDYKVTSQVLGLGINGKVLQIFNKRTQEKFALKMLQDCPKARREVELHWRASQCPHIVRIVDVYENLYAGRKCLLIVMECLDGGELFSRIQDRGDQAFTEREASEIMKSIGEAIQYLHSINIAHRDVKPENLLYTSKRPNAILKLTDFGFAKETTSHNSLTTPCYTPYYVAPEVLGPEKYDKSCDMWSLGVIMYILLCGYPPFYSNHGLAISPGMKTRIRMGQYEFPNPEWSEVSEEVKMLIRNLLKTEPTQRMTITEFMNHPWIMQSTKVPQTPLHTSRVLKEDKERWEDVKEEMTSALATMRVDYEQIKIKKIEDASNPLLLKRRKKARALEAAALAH
Aurora kinase C (Homo sapiens), sequence (Q9UQB9 whole entry): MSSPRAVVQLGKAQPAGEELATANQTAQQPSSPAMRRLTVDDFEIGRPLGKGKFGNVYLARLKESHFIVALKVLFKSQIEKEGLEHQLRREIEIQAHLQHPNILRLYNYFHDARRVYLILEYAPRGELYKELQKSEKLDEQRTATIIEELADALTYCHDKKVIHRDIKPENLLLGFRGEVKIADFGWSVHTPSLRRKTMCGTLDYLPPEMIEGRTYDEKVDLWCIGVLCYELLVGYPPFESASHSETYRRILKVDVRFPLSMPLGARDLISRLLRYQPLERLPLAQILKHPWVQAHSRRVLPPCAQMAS
Calcium/calmodulin-dependent protein kinase type 1 (Homo sapiens), sequence (Q14012 whole entry, looked up): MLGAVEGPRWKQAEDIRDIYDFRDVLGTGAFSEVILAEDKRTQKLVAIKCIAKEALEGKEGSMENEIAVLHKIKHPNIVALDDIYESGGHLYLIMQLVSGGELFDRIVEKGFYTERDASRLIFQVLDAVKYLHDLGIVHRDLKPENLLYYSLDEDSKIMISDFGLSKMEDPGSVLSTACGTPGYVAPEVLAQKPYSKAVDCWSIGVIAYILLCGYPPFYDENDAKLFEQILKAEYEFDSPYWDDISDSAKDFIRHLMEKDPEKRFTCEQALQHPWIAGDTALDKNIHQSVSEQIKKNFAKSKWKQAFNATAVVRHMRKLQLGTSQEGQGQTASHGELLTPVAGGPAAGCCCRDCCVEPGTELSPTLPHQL
Serine/threonine-protein kinase Nek6 (Homo sapiens), sequence (Q9HC98 whole entry): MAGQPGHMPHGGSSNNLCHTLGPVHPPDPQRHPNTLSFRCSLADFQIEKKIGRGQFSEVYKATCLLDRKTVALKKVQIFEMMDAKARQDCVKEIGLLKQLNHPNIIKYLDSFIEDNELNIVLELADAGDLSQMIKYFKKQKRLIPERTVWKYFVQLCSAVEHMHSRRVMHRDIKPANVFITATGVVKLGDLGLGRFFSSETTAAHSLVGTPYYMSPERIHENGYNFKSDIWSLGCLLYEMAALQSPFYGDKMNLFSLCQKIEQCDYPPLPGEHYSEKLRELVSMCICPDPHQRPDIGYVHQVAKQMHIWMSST
Serine/threonine-protein kinase Chk1, sequence (O14757 whole entry): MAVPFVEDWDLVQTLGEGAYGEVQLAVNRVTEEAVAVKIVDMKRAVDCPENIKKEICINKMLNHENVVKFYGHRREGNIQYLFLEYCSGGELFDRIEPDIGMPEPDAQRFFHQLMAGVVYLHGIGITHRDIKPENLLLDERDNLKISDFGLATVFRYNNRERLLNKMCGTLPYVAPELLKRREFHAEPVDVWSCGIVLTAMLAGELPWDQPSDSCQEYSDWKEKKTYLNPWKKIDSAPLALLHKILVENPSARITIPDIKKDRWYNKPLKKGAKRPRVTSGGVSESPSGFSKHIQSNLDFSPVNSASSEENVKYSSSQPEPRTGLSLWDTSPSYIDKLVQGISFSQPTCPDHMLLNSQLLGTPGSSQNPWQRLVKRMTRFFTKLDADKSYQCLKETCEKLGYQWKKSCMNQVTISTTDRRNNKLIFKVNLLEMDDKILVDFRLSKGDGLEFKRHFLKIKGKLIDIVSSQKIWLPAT
MAP kinase-activated protein kinase 3 (Homo sapiens), sequence (Q16644 whole entry, looked up): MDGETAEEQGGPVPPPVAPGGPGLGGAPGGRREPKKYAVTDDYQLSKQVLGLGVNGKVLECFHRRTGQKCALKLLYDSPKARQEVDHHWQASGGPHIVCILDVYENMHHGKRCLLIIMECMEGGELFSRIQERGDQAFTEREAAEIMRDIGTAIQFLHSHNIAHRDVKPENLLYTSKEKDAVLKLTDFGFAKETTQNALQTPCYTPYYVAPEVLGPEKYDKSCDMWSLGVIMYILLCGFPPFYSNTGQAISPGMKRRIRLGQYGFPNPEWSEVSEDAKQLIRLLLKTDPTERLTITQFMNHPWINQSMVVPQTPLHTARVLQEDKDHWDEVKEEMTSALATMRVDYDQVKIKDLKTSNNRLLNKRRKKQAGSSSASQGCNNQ
Mitogen-activated protein kinase 13 (Homo sapiens), sequence (O15264 whole entry): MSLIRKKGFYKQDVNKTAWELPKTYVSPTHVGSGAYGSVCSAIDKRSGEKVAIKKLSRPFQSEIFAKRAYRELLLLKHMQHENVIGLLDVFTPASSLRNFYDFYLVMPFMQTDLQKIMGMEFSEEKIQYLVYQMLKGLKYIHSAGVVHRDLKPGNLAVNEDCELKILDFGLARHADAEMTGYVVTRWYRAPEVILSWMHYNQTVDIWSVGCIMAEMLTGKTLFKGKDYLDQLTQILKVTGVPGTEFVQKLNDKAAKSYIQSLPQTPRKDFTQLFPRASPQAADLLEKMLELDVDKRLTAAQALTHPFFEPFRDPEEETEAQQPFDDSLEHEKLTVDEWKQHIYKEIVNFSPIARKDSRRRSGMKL
Serine/threonine-protein kinase PAK 2 (Homo sapiens), sequence (Q13177 whole entry): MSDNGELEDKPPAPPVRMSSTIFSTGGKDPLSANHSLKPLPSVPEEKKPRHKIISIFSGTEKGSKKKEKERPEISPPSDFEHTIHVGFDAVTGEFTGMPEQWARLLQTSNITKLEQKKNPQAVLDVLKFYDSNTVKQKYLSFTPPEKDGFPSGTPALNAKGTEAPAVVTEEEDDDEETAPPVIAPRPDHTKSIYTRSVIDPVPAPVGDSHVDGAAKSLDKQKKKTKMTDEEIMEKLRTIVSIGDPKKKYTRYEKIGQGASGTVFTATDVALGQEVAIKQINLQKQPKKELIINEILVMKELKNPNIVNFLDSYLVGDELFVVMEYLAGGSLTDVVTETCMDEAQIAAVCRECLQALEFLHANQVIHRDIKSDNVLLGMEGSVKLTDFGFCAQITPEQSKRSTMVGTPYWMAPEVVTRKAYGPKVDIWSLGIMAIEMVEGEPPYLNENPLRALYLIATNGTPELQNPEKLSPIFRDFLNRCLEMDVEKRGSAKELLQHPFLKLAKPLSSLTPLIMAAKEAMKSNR
RAC-beta serine/threonine-protein kinase (Homo sapiens), sequence (P31751 whole entry): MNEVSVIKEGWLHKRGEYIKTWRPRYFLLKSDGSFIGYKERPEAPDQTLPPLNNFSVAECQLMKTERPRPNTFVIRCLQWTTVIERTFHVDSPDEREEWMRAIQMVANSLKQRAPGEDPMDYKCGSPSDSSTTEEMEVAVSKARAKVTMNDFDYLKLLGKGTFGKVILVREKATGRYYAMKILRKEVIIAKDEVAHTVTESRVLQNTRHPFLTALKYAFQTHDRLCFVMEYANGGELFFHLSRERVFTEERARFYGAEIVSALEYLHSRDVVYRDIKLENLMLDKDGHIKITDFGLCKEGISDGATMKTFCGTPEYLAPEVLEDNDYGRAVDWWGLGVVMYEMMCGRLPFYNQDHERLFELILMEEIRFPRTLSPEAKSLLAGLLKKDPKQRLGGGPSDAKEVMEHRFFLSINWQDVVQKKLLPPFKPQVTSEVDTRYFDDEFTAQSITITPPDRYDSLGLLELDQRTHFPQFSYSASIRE

IC50 [1]: > 298 µM | IC50 [2]: > 117 µM | IC50 [3]: > 201 µM | IC50 [4]: > 1000 µM | inhibition [5]: 56% | inhibition [6]: 21% | inhibition [7]: 13% | inhibition [8]: 9.7% | inhibition [9]: 4.4% | inhibition [10]: 8.3% | inhibition [11]: 16% | inhibition [12]: 3.9% | inhibition [13]: -5.9% | inhibition [14]: -10% | inhibition [15]: 2.5% | concentration at 3 h [25]: < 5 nM | clearance [26]: 1180 mL/min | CL renal at 3 h [27]: 1.5 mL/min
Compound: Cc1cc([C@@H](C)Nc2ccccc2C(=O)O)c2nc(N3CCOCC3)cc(=O)n2c1 [AZD-6482]
inhibition at 1 µM [16]: > 80% | Activity [17]: inactive | Activity [18]: 105 µmol/min/kg | Activity [19]: 7.7 mM | Activity [20]: 1.9 nM | Activity [21]: 2.3 nM | Activity [22]: 0.3 nM | Activity [23]: 3.4 nM | Activity [24]: Non-Toxic
